Measurements taken from the RNAGym collection of RNA variant scans (doi:10.1038/s41586-018-0170-7).

B1: tRNA (parent)
chain: GUUCCGUUGGCGUAAUGGUAACGCGUCUCCCUCCUAAGGAGAAGACUGCGGGUUCGAGUCCCGUACGGAACG

Variants of: B1
Assay: yeast fitness, log relative to wild type (ln ratio); higher = fitter; tRNA-Arg(CCU), competitive growth, 37 C, 1 M NaCl
Method in brief: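 Fitness is the natural log of a genotype's generation count divided by that of the wild type. A combinatorial library of tRNA-Arg(CCU) variants sat on a HIS3 centromeric plasmid in BY4742 lacking the chromosomal gene, from two independent transformations. Pools grew 4 generations in SC-HIS at 30 °C, then ~6.5 generations (~26.5 h) in SC-HIS 1M NaCl at 37 °C, with three outputs per input. Generations came from OD-scaled log2 output/input frequency, inverse-variance weighted across replicates, with variants counted by 125 bp paired-end Illumina sequencing.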

Row | Variant | yeast fitness (ln)
1 | U2C C27U C46U A70G C71U | -0.0224
2 | G1A G6A C27U C46U C66A A69G A70G C71U | -0.145
3 | G1A U2C G6U C46U C66A A70G C71U | -0.0251
4 | G1A U2C C27U A43C C46U A70G | -0.0342
5 | G1A U2G A43C C46U C66A A69G A70U C71U | -0.233
6 | G1A U2G C46U A70G | -0.103
7 | G1A U2G G6A A70U C71U | -0.0851
8 | U2G G6A C27U A43C C71U | -0.197
9 | G1A U2C C46U A70U | -0.0782
10 | U2C C46U C66A C71U | -0.0793
11 | U2G G6U C27U C46U A70G | -0.156
12 | G6A A43C C46U C66U A70U C71U | -0.268
13 | G1A U2C G6A C27U C46U C66U A69G A70G | -0.364
14 | U2G C27U A43C C66A | -0.171
15 | U2G G6U | -0.0233
16 | G6A A43C C46U | -0.143
17 | G1A G6U A43C C66A A69G C71U | -0.863
18 | C27U A43C A70G C71U | -0.112
19 | U2C G6A C27U A43C C46U C66A A70U C71U | -0.268
20 | U2C G6U C27U C66A A70U C71U | -0.26
21 | G1A U2G G6U C46U C66U A69G A70G C71U | -0.244

Row | Variant | yeast fitness (ln)
22 | G1A C46U C66A A70G | -0.0981
23 | U2G G6A A43C C46U C71U | -0.151
24 | G1A U2G G6A A43C C46U C66U A70G | -0.181
25 | U2G G6A C27U A43C C46U A69G A70U C71U | -0.384
26 | U2G G6A C27U A43C A70G | -0.186
27 | G6A C27U A70U | -0.17
28 | G1A G6U C27U A43C | -0.258
29 | U2C G6U A43C C46U C66U A69G A70G | -0.262
30 | G1A U2C A43C A69G A70G | -0.151
31 | G1A U2C G6A A70U | -0.0459
32 | A43C A70U | -0.0384
33 | U2G C27U A69G C71U | -0.152
34 | G6U C27U A43C C46U C66U A69G A70G | -0.396
35 | G1A U2G G6A C27U C46U C66U | -0.258
36 | C27U C46U C66A A69G A70G | -0.124
37 | U2C G6A A43C C46U C66A A70U | -0.0148
38 | U2G C46U C66A | -0.0933
39 | G1A U2G G6U C66A A70U | -0.329
40 | U2C G6A C27U A43C C66U A69G A70G | -0.0511
41 | U2G G6A C46U A69G A70G | -0.115
42 | G1A C66U A70G | -0.107

Row | Variant | yeast fitness (ln)
43 | U2G C27U C46U C66A A69G C71U | -0.301
44 | U2C G6U A43C C46U C66U A69G A70U C71U | -0.471
45 | A43C C66U A69G A70G C71U | -0.22
46 | G6U C27U C46U A70G C71U | -0.321
47 | G1A U2C G6U A43C C46U | 0.0223
48 | C66A A70U | -0.00405
49 | G1A U2G G6U C27U A43C C66A A70U | -0.212
50 | G1A U2G G6U C66U A69G A70U C71U | -0.553
51 | U2G G6U C27U A43C A69G C71U | -0.439
52 | G1A G6U C27U A43C C46U C66A A69G A70U C71U | -0.426
53 | U2G G6U C27U C66U A69G A70U | -0.276
54 | G1A G6U A43C A70U | -0.247
55 | G1A G6U A43C C46U A70G C71U | -0.301
56 | G1A U2C G6U A70U | -0.00843
57 | U2C G6A A43C A69G A70U | -0.0661
58 | U2G C27U C46U C66U A70U C71U | -0.308
59 | U2C G6U C27U A43C C66U A70U C71U | -0.363
60 | G1A G6U C27U A70U C71U | -0.335
61 | G6U A69G C71U | -0.233
62 | G1A G6U C46U C66U A70U C71U | -0.298
63 | G6A C46U C66U A69G A70G C71U | -0.581

Row | Variant | yeast fitness (ln)
64 | U2G C46U C66U A69G | -0.119
65 | U2G G6A C27U A43C C46U C66A A69G A70U | -0.187
66 | G1A U2C C27U A43C C46U C66U A69G A70G C71U | -0.2
67 | G1A U2C G6A C66U A70G | -0.00694
68 | G1A U2G G6A C27U C46U C66U A70U | -0.28
69 | G1A C27U A43C C46U C66U A69G A70G C71U | -0.347
70 | C27U C46U C71U | -0.028
71 | U2C A43C C46U C66A | 0.0909
72 | G1A G6A C27U C66U | -0.283
73 | G1A U2G G6U C27U A43C C46U A69G A70G | -0.192
74 | G1A U2G G6A A69G A70U | -0.153
75 | U2G G6A C27U A43C C46U A70G | -0.145
76 | G6A C27U A43C C66U A69G A70G C71U | -0.371
77 | G1A U2G G6U C27U A43C C46U C71U | -0.277
78 | G1A G6U A69G A70G C71U | -0.247
79 | U2G G6A C27U C66U | -0.0928
80 | G1A U2C C27U A43C C46U A69G A70G C71U | -0.0168
81 | C27U A43C C46U A69G C71U | -0.207
82 | G6U C27U C46U C66A A69G A70G C71U | -0.254
83 | U2C A43C C46U C66U A70U C71U | -0.198
